Source: ChEMBL document CHEMBL1155568, “Biological characterization of fusapyrone and deoxyfusapyrone, two bioactive secondary metabolites of Fusarium semitectum” (J Nat Prod, 2000)
Converted amounts (≈) assume the structure as drawn.

Columns and labels:
[1] = Toxicity against Artemia salina larvae; assay type: organism-based; conditions: in vivo
Procedure, shortened: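 Quadruplicate wells; mortality counted after 24 and 36 h at 27 °C. LC50 from probit analysis of dose-mortality data from six independent experiments.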

Solanum lycopersicum = test: Phytotoxicity in tomato leaf assessed as chlorosis in the leaf at 10^-5 M by tomato cutting assay; assay type: organism-based; conditions: in vivo, 10 µM
Procedure, shortened: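 Young greenhouse tomato plants cut with razor; stems immersed in toxin solutions (10^-3 to 10^-6 M; compound in small MeOH volume diluted with water) 24 h at 22 °C, 12-h photoperiod, fluorescent light. Then moved to distilled water 48 h under same conditions; symptoms (e.g. chlorosis, wilting) scored visually.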

Pichia kluyveri = test: Antifungal activity against Pichia kluyveri ITEM 1649 at 15 ug/disk by paper disk method; assay type: functional
Procedure, shortened: (§1)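 Agar overlay disk diffusion on plant-derived filamentous fungi and yeasts: 0.7% water-agar seeded with 10^4 conidia/mL or a yeast cell suspension, poured over PDA. 6-mm cellulose disks were loaded from methanolic solutions and air-dried, with nystatin as comparator. Plates ran 24-72 h at 25 °C; inhibition halo was measured over three disks. Agar beneath disks was subcultured on PDA to separate fungicidal from fungistatic, scored in four classes; run twice, averaged.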

Fusarium subglutinans = test: Antifungal activity against Fusarium subglutinans at 15 ug/disk by paper disk method; assay type: functional
Procedure, shortened: (§2)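 Agar diffusion: a 0.7% water-agar overlay carrying 10^4 conidia/mL (or yeast cells) is poured on PDA. 6-mm cellulose disks loaded with methanolic compound at 5 or 15 µg/disk are air-dried and applied, with nystatin as comparator. Plates incubated 24-72 h at 25 °C; inhibition halo diameter read from three disks. Agar under each disk is subcultured on PDA to score fungicidal/fungistatic effect. Experiment run twice and averaged.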

Alternaria alternata [2] = test: Antifungal activity against Alternaria alternata ITEM 468 at 15 ug/disk by paper disk method; assay type: functional; procedure, shortened: as §2
Alternaria alternata [3] = test: Antifungal activity against Alternaria alternata ITEM 511 at 15 ug/disk by paper disk method; assay type: functional; procedure, shortened: as §2
Alternaria alternata [4] = test: Antifungal activity against Alternaria alternata ITEM 526 at 15 ug/disk by paper disk method; assay type: functional; procedure, shortened: as §2
Alternaria alternata [5] = test: Antifungal activity against Alternaria alternata ITEM 750 at 15 ug/disk by paper disk method; assay type: functional; procedure, shortened: as §2
Alternaria citri = test: Antifungal activity against Alternaria citri ITEM 466 at 15 ug/disk by paper disk method; assay type: functional
Procedure, shortened: (§3)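 Agar overlay diffusion: 0.7% water-agar with 10^4 conidia/mL of test fungus poured over PDA; 6-mm cellulose disks impregnated with methanolic compound solution, air-dried. Incubated 25 °C for 24-72 h by fungus; growth-inhibition halo diameter from three replicate disks. Agar under disks then subcultured on PDA to score fungicidal/fungistatic classes. Repeated twice, averaged.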

Ascochyta rabiei = test: Antifungal activity against Ascochyta rabiei ITEM 1067 at 15 ug/disk by paper disk method; assay type: functional; procedure, shortened: as §2
Aspergillus flavus = test: Antifungal activity against Aspergillus flavus ITEM 9 at 15 ug/disk by paper disk method; assay type: functional; procedure, shortened: as §2
Aspergillus parasiticus = test: Antifungal activity against Aspergillus parasiticus ITEM 11 at 15 ug/disk by paper disk method; assay type: functional; procedure, shortened: as §2
Botrytis cinerea [6] = test: Antifungal activity against Botrytis cinerea ITEM 966 at 15 ug/disk by paper disk method; assay type: functional; procedure, shortened: as §2
Botrytis cinerea [7] = test: Antifungal activity against Botrytis cinerea at 15 ug/disk by paper disk method; assay type: functional; procedure, shortened: as §2
[8] = test system: Cladosporium cladosporioides; test: Antifungal activity against Cladosporium cladosporioides ITEM 2079 at 15 ug/disk by paper disk method; assay type: functional; procedure, shortened: as §2
Cladosporium cucumerinum = test: Antifungal activity against Cladosporium cucumerinum ITEM 2095 at 15 ug/disk by paper disk method; assay type: functional; procedure, shortened: as §2
[9] = test system: Colletotrichum gloeosporioides; test: Antifungal activity against Colletotrichum gloeosporioides ITEM 1729 at 15 ug/disk by paper disk method; assay type: functional; procedure, shortened: as §2
Fusarium acuminatum = test: Antifungal activity against Fusarium acuminatum ITEM 795 at 15 ug/disk by paper disk method; assay type: functional; procedure, shortened: as §2
Fusarium graminearum = test: Antifungal activity against Fusarium graminearum ITEM 2 at 15 ug/disk by paper disk method; assay type: functional; procedure, shortened: as §3
Fusarium verticillioides = test: Antifungal activity against Fusarium moniliforme ITEM 1497 at 15 ug/disk by paper disk method; assay type: functional; procedure, shortened: as §2
Fusarium oxysporum [10] = test: Antifungal activity against Fusarium oxysporum ITEM 149 at 15 ug/disk by paper disk method; assay type: functional; procedure, shortened: as §2
Fusarium oxysporum [11] = test: Antifungal activity against Fusarium oxysporum ITEM 1462 at 15 ug/disk by paper disk method; assay type: functional; procedure, shortened: as §2
Penicillium verrucosum = test: Antifungal activity against Penicillium verrucosum ITEM 439 at 15 ug/disk by paper disk method; assay type: functional; procedure, shortened: as §1
[12] = test system: Fusarium oxysporum f. sp. lycopersici; test: Antifungal activity against Fusarium oxysporum f. sp. lycopersici ITEM 1462 at 15 ug/disk by paper disk method; assay type: functional; procedure, shortened: as §2
Fusarium incarnatum = test: Antifungal activity against Fusarium semitectum ITEM 393 at 15 ug/disk by paper disk method; assay type: functional; procedure, shortened: as §2
Plenodomus tracheiphilus = test: Antifungal activity against Phoma tracheiphilla ITEM 1605 at 15 ug/disk by paper disk method; assay type: functional; procedure, shortened: as §1
[13] = test system: Penicillium brevicompactum; test: Antifungal activity against Penicillium brevicompactum ITEM 449 at 15 ug/disk by paper disk method; assay type: functional; procedure, shortened: as §1
[14] = test system: Meyerozyma guilliermondii; test: Antifungal activity against Candida guilliermondii ITEM 1638 at 15 ug/disk by paper disk method; assay type: functional; procedure, shortened: as §2
Candida maltosa = test: Antifungal activity against Candida maltosa ITEM 1639 at 15 ug/disk by paper disk method; assay type: functional; procedure, shortened: as §2
Kluyveromyces marxianus = test: Antifungal activity against Kluyveromyces fragilis ITEM 1657 at 15 ug/disk by paper disk method; assay type: functional; procedure, shortened: as §1
Kluyveromyces lactis = test: Antifungal activity against Kluyveromyces lactis ITEM 1656 at 15 ug/disk by paper disk method; assay type: functional; procedure, shortened: as §1
Wickerhamomyces anomalus [15] = test: Antifungal activity against Pichia anomala ITEM 1625 at 15 ug/disk by paper disk method; assay type: functional; procedure, shortened: as §1
Wickerhamomyces anomalus [16] = test: Antifungal activity against Pichia anomala ITEM 1661 at 15 ug/disk by paper disk method; assay type: functional; procedure, shortened: as §1
Starmera dryadoides = test: Antifungal activity against Pichia dryadoides ITEM 1663 at 15 ug/disk by paper disk method; assay type: functional; procedure, shortened: as §1
[17] = test system: Meyerozyma guilliermondii; test: Antifungal activity against Pichia guilliermondii ITEM 1644 at 15 ug/disk by paper disk method; assay type: functional; procedure, shortened: as §1
Saccharomyces cerevisiae = test: Antifungal activity against Saccharomyces cerevisiae ITEM 1633 at 15 ug/disk by paper disk method; assay type: functional; procedure, shortened: as §1
Rhodotorula mucilaginosa = test: Antifungal activity against Rhodotorula pilimanae at 15 ug/disk by […]; assay type: functional

CC(=O)OC[C@@H](C)C1=C(O)C(=O)[C@@]2(C)C/C=C(\C)CC/C=C(\C)CC[C@H](O)/C(C)=C/C[C@H]12 [FUSAPROLIFERIN]
LC50 [1]: 23.7 µg/mL (≈ 53.3 µM)

CCCCc1ccc(C(=O)O)nc1 [FUSARIC ACID]
Activity (Solanum lycopersicum): Active

NYSTATIN
Activity (Pichia kluyveri): 16.5 mm
Activity (Fusarium subglutinans): 24 mm
inhibition zone (IZ) (Alternaria alternata [2]): 30.2 mm
inhibition zone (IZ) (Alternaria alternata [3]): 32.2 mm
inhibition zone (IZ) (Alternaria alternata [4]): 28.7 mm
inhibition zone (IZ) (Alternaria alternata [5]): 29.2 mm
inhibition zone (IZ) (Alternaria citri): 30 mm
inhibition zone (IZ) (Ascochyta rabiei): 38.5 mm
inhibition zone (IZ) (Aspergillus flavus): 29 mm
inhibition zone (IZ) (Aspergillus parasiticus): 28.7 mm
inhibition zone (IZ) (Botrytis cinerea [6]): 31.2 mm
inhibition zone (IZ) (Botrytis cinerea [7]): 31 mm
inhibition zone (IZ) [8]: 37.3 mm
inhibition zone (IZ) (Cladosporium cucumerinum): 32.7 mm
inhibition zone (IZ) [9]: 38.2 mm
inhibition zone (IZ) (Fusarium acuminatum): 20.8 mm
inhibition zone (IZ) (Fusarium graminearum): 25.9 mm
inhibition zone (IZ) (Fusarium verticillioides): 18.7 mm
inhibition zone (IZ) (Fusarium oxysporum [10]): 19.5 mm
inhibition zone (IZ) (Fusarium oxysporum [11]): 20 mm
inhibition zone (IZ) (Penicillium verrucosum): 28.2 mm
inhibition zone (IZ) [12]: 21.7 mm
inhibition zone (IZ) (Fusarium incarnatum): 27 mm
inhibition zone (IZ) (Plenodomus tracheiphilus): 31.8 mm
inhibition zone (IZ) [13]: 18.3 mm
inhibition zone (IZ) [14]: 20 mm
inhibition zone (IZ) (Candida maltosa): 20 mm
inhibition zone (IZ) (Kluyveromyces marxianus): 19.5 mm
inhibition zone (IZ) (Kluyveromyces lactis): 18 mm
inhibition zone (IZ) (Wickerhamomyces anomalus [15]): 18.8 mm
inhibition zone (IZ) (Wickerhamomyces anomalus [16]): 15 mm
inhibition zone (IZ) (Starmera dryadoides): 19 mm
inhibition zone (IZ) [17]: 18.5 mm
inhibition zone (IZ) (Saccharomyces cerevisiae): 21 mm
inhibition zone (IZ) (Rhodotorula mucilaginosa): 28.5 mm
